The target of assay [1] is Acetylcholinesterase (Homo sapiens) (UniProt P22303). The assay is described as follows: Inhibition of recombinant human AChE activity. A digest of the protocol: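 Ellman-type assay with recombinant human AChE (0.03 U) in 0.005% gelatin and buffered DTNB pH 8.0. Inhibitor in 50% aqueous acetonitrile, tested as 1:10 serial dilutions. Acetylthiocholine 3 × 10^-5 to 1.6 × 10^-4 M. Absorbance at 412 nm every 5 s over 1 min, 23 °C, generally triplicate and averaged. Lineweaver–Burk plots with and without inhibitor.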
Sequence of Acetylcholinesterase (Homo sapiens) (P22303 whole entry): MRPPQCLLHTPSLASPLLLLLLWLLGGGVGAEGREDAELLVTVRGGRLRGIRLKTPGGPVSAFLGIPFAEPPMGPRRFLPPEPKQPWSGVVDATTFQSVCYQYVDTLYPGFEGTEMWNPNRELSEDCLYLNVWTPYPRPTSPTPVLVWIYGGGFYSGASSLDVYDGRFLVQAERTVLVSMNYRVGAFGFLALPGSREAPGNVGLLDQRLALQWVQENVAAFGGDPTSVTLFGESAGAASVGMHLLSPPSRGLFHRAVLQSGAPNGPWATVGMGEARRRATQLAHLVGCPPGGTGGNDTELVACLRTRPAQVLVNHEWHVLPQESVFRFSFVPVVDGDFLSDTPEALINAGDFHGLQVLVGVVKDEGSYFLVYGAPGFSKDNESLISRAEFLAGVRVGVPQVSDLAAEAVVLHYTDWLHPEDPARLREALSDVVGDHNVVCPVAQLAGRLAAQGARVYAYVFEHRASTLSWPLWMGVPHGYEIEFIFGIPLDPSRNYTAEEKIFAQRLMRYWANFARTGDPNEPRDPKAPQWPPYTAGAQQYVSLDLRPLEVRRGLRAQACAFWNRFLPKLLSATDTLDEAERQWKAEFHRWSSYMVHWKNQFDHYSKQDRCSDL

The target of a further assay is Cholinesterase (Homo sapiens, UniProt P06276). Kind of assay: Inhibition of human plasma BuChE activity. It is filed as cell-free. An outline of the steps:
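Modified Ellman assay with purified human serum BuChE (0.05 U) in 0.005% gelatin, buffered DTNB pH 8.0. Inhibitor in 50% aqueous acetonitrile (1.67% v/v final), 1:10 serial dilutions. Butyrylthiocholine 3 × 10^-5 to 1.6 × 10^-4 M. A412 read every 5 s for 1 min at 23 °C, at least triplicate. Ki from slope replot of Lineweaver–Burk lines (no inhibitor, two inhibitor levels).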

Each structure is given as a SMILES string. Activity calls are given as the source filed them. The calls are words filed in the database; no cut-off is given here.

Sequence of Cholinesterase (P06276 whole entry): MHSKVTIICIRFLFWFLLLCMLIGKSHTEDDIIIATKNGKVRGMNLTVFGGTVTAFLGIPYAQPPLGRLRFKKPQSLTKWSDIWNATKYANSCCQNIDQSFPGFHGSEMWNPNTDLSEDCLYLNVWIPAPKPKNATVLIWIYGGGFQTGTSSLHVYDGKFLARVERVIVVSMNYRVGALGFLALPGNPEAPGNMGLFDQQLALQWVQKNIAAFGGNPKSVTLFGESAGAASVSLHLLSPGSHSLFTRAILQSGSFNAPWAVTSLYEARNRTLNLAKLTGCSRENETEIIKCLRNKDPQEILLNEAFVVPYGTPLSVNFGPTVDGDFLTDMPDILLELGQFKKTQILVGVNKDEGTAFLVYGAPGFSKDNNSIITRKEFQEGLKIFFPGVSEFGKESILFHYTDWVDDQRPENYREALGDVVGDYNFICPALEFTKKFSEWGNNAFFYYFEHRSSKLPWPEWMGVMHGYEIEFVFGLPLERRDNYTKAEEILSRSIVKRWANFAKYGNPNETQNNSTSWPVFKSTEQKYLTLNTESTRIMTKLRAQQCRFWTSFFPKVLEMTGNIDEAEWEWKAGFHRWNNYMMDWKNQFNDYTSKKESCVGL

The Ki is the equilibrium dissociation constant of an inhibitor or competing ligand from its target. A higher Ki goes with weaker binding. For the compound `O=C(c1ccc2ccccc2c1)N1c2ccccc2Sc2ccccc21`, the outcome in assay [1] was inactive. This compound also showed a Ki on Cholinesterase of 470 nM. As to `O=C(c1ccc(-c2ccccc2)cc1)N1c2ccccc2Sc2ccccc21`, the result in assay [1] was inactive.

Regarding `O=C(c1ccc([N+](=O)[O-])cc1)N1c2ccccc2Sc2ccccc21`, the result in assay [1] was inactive. Further, on Cholinesterase, the Ki came to 820 nM. Regarding `O=C(C(=O)N1c2ccccc2Sc2ccccc21)N1c2ccccc2Sc2ccccc21`, the outcome in assay [1] was inactive. Affinity on Cholinesterase was put at a Ki of 220 nM. Regarding `O=C(CCCc1ccccc1)N1c2ccccc2Sc2ccccc21`, the result in assay [1] was inactive. Also, the Ki at Cholinesterase was 220 nM.

On to `CCC(C(=O)N1c2ccccc2Sc2ccccc21)c1ccccc1` (stereo not drawn), for which the result in assay [1] was inactive. This compound yielded a Ki at Cholinesterase of 400 nM. The matching figures for `O=C(Cc1ccc2ccccc2c1)N1c2ccccc2Sc2ccccc21`: “inactive” and 28 nM.

Take `CC(CC(=O)N1c2ccccc2Sc2ccccc21)c1ccccc1` (stereo not drawn): the outcome in assay [1] was inactive. This compound also registered a Ki on Cholinesterase of 1700 nM. In the same order, the values of `O=C(c1cccc2ccccc12)N1c2ccccc2Sc2ccccc21` are “inactive” and 88 nM. The matching figures for `Cc1ccccc1C(=O)N1c2ccccc2Sc2ccccc21`: “inactive” and 3100 nM. The matching figures for `O=C(c1c2ccccc2cc2ccccc12)N1c2ccccc2Sc2ccccc21`: “inactive” and 3.5 nM. `O=C(Cc1ccc(-c2ccccc2)cc1)N1c2ccccc2Sc2ccccc21`: in assay [1], the result was inactive. For the same compound, at Cholinesterase, the affinity, expressed as Ki, was 1700 nM. The matching figures for `CC(=O)Oc1ccc(C(=O)N2c3ccccc3Sc3ccccc32)cc1`: “inactive” and 23000 nM. In the same order, the values of `O=C(CCc1ccccc1)N1c2ccccc2Sc2ccccc21` are “inactive” and 6200 nM.

Regarding `CC(C)(C)c1ccc(C(=O)N2c3ccccc3Sc3ccccc32)cc1`, the result in assay [1] was inactive. For `CC(C(=O)N1c2ccccc2Sc2ccccc21)c1ccccc1` (stereo not drawn), in assay [1], the result was inactive. For the same compound, affinity at Cholinesterase was put at a Ki of 560 nM. The matching figures for `COc1ccc(C(=O)N2c3ccccc3Sc3ccccc32)cc1`: “inactive” and 1500 nM. In the same order, the values of `O=C(c1cccc(Br)c1)N1c2ccccc2Sc2ccccc21` are “inactive” and 600 nM. In the same order, the values of `O=C(c1ccccc1)N1c2ccccc2Sc2ccccc21` are “inactive” and 5800 nM. Take `O=C(/C=C/c1ccccc1)N1c2ccccc2Sc2ccccc21`: the outcome in assay [1] was inactive. Further, affinity on Cholinesterase was put at a Ki of 2700 nM.

Turning to `Cc1cccc(C(=O)N2c3ccccc3Sc3ccccc32)c1`, the result in assay [1] was inactive. Also, the affinity on Cholinesterase, expressed as Ki, was 1900 nM. The matching figures for `O=C(c1ccc(Br)cc1)N1c2ccccc2Sc2ccccc21`: “inactive” and 1300 nM.

With `O=C(Cc1cccc2ccccc12)N1c2ccccc2Sc2ccccc21`, in assay [1], the outcome was inactive. The affinity at Cholinesterase corresponds to a Ki of 90 nM. In the same order, the values of `O=C(Cc1ccccc1)N1c2ccccc2Sc2ccccc21` are “inactive” and 610 nM.

For the compound `Cc1ccc(C(=O)N2c3ccccc3Sc3ccccc32)cc1`, the outcome in assay [1] was inactive. The affinity at Cholinesterase, expressed as Ki, was 2500 nM.
